Screens as filed in PubChem BioAssay.
Apaf1 activ: activators of human Apaf-1 apoptosome, primary screen, biochemical, DEVD-Rh110 fluorescence, uHTS; AID 489031, 2010; activity change, negative = activation, % at 20 µM; 0.31% of 330,000 active; Apoptotic protease-activating factor 1 (Homo sapiens), O14727; Apaf-1 apoptosome caspase-3 activation; hits give low values;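 active means activity change at or below -40% at 20 µM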
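Schedule: 30 min preincubation, 50 min reaction, room temperature / System: biochemical Apaf-1 apoptosome reconstitution / Medium: 20 mM HEPES pH 7.5 with CHAPS, BSA / Evaluation: Caspase-3 cleavage activity downstream of Apaf-1 activation / Detection: Caspase-3-released Rh110 fluorescence, 540 nm emission, 480 nm excitation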
Rh110 act interf: Rh110 fluorescence interference by putative Apaf-1 activators, confirmation, artefact control for Apaf-1 activator project, biochemical, 20 µM; shares compounds with Apaf1 activ; quenched caspase reaction, Ex480/Em540; fluorescence interference (activity change), % at 20 µM, hits read low; 980 tested, under 10 active; AID 504616, 2011;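 active means mean activity change at or below -40% when tested at 20 µM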
Apaf-1 act conf2: Apaf-1 activators, single-dose retest, confirmation, biochemical, fluorescence, DEVD-Rh110, 20 µM. shares compounds with Apaf1 activ. reconstituted apoptosome caspase-3 activity; hits give low values. activity change, negative = activation, % at 20 µM. 5% of 980 active;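 active means mean activity change at or below -40%, meaning activation of 40% or more, at 20 µM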
Numbers without * were called inactive. Only a sample is shown.

COc1ccc(Nc2ccc(OC)cc2)cc1 was read as Apaf1 activ 80.
COC/C=C/C1=CC2=CC(=O)C(C)(OC(=O)c3cnc4ccccc4n3)C(=O)C2=CN1CC(C)C (stereo not given) was read as Apaf1 activ 41.
S=C(NCc1ccc2c(c1)OCO2)Nc1ccc2nsnc2c1 was read as Apaf1 activ 62.
For COc1ccc(Cn2nc(-c3ccccc3)c(N3CCCCC3)cc2=O)cc1 the results were Apaf1 activ 46.
`N#Cc1c(N2CCCC(O)C2)nc(N)c2c(N)nc3c(c12)CC(=O)N3C12CC3CC(CC(C3)C1)C2` (stereo not given) gave Apaf1 activ 98.
For COc1cccc(-c2cc(C(=O)N3CCN(c4ccc(F)cc4)CC3)no2)c1 the results were Apaf1 activ -69*, Rh110 act interf -1 and Apaf-1 act conf2 16.
COc1ccc(C2=NN(c3ccccc3)C(=O)/C2=C\c2ccc(O)c(OC)c2)cc1 was read as Apaf1 activ 90.
Screening CCC(=O)N(CCc1ccccc1C)Cc1cc2cc3c(cc2[nH]c1=O)OCO3 returned Apaf1 activ 41.
`CSc1ccccc1NC(=O)c1cc(S(=O)(=O)N(C)C)ccc1N1CCCC1` gave Apaf1 activ 52.
For CCn1c(=O)c([N+](=O)[O-])c(NC2CCS(=O)(=O)C2)c2ccccc21 (stereo not given) the results were Apaf1 activ -162*, Rh110 act interf 12 and Apaf-1 act conf2 12.
CCC[C@@H](CN1CCC[C@H]1CN1C(N)=NC[C@H]1CC(C)C)N1C[C@@H](Cc2ccccc2)N(CCc2ccc(Cl)c(Cl)c2)C1=N was read as Apaf1 activ 68.
For COc1ccc(S(N)(=O)=O)cc1-c1nnc2c3ccccc3c(C)nn12 the results were Apaf1 activ -54*, Rh110 act interf 14 and Apaf-1 act conf2 13.
